# Source: ChEMBL document CHEMBL4765239, “Discovery of a Novel Highly Selective Histamine H4 Receptor Antagonist for the Treatment of Atopic Dermatitis” (J Med Chem, 2018)
# What was measured:
# [1] = molecular target: T1, 5-hydroxytryptamine receptor 3A (Homo sapiens) (UniProt P46098); test: Displacement of [3H]BRL 43694 from human recombinant 5-HT3 receptor at 10 uM after 120 mins by scintillation counting analysis relative to control
# T1 sequence (whole entry): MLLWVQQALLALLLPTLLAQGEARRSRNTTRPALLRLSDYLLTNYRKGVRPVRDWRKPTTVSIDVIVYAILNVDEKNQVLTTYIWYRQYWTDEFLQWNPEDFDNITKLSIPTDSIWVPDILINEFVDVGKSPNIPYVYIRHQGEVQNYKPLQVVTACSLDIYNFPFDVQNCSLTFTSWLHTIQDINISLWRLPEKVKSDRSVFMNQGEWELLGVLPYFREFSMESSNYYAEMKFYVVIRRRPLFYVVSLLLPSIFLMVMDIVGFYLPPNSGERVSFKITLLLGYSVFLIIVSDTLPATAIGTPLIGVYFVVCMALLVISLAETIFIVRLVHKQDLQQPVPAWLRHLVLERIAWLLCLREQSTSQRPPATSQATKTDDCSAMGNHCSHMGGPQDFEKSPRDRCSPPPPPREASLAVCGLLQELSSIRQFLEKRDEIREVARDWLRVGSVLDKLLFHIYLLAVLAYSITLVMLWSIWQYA
# Histamine H4 receptor = Histamine H4 receptor (Homo sapiens, UniProt Q9H3N8); test: Displacement of [3H]-histamine from recombinant human histamine H4 receptor expressed in CHO-K1 cell membranes measured after 30 mins by microbeta scintillation counting method; parameters: species or system Cell membrane
# [2] = Solubility of compound in SGF at pH 1.2 incubated for 2 hrs by UPLC-UV analysis; assay type: physicochemical
# Procedure, shortened: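 Compound incubated at 37 °C in FaSSIF (pH 6.5) for 0.5 h or in SGF (pH 1.2) for 2 h. Filtered through 0.45 µm, concentration measured by UPLC-UV.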
# [3] = Intrinsic clearance in CD1 mouse liver microsomes at 5 uM incubated upto 30 mins in presence of NADPH by UPLC-UV analysis; assay type: ADME, Microsome; settings: read-out: CLH
# Procedure, shortened: (§1)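 Test compound at 5 µM incubated with pooled CD-1 mouse or human liver microsomes plus 1 mM NADPH. Remaining compound measured by UPLC-UV at 0, 10, 20 and 30 min. CLint derived from the first-order elimination rate constant, normalized to microsomal protein.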
# Histamine H3 receptor = Histamine H3 receptor (Homo sapiens, UniProt Q9Y5N1); test: Displacement of [3H]-N-alpha-methylhistamine from recombinant human histamine H3 receptor expressed in CHO-K1 cell membranes measured after 30 mins by microbeta scintillation counting method; parameters: species or system Cell membrane
# Procedure, shortened: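 Competitive binding on CHO-K1 membranes expressing human H3R ([3H]Nα-methylhistamine) or mouse H4R ([3H]histamine). Run in 50 mM Tris-HCl pH 7.4 for 30 min at 27 °C, then filtered onto 0.5% PEI-treated glass fiber and washed three times with ice-cold buffer. Bound radioactivity read by liquid scintillation counting.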
# [4] = Intrinsic clearance in human liver microsomes at 5 uM incubated upto 30 mins in presence of NADPH by UPLC-UV analysis; assay type: ADME, Microsome; settings: read-out: CLH; procedure, shortened: as §1
# [5] = Solubility of compound in FaSSIF at pH 6.5 incubated for 0.5 hrs by UPLC-UV analysis
# [6] = Cmax in ICR mouse at 50 mg/kg, po measured upto 24 hrs by LC-MS/MS analysis; assay type: ADME, organism-based; parameters: route oral, dose 50 mg/kg, time <=24; settings: in vivo
# Procedure, shortened: (§2)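 Female ICR mice, n=3 per group, given test compound orally. Blood sampled at 0.5, 1, 2, 4, 7 and 24 h post dose; plasma levels quantified by LC-MS/MS. Parameters from non-compartmental analysis.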
# [7] = AUC (all) in ICR mouse at 50 mg/kg, po measured upto 24 hrs by LC-MS/MS analysis; assay type: ADME, organism-based; parameters: route oral, dose 50 mg/kg, time <=24; settings: in vivo; procedure, shortened: as §2
# [8] = Tmax in ICR mouse at 50 mg/kg, po measured upto 24 hrs by LC-MS/MS analysis; assay type: ADME, organism-based; settings: in vivo; procedure, shortened: as §2
# [9] = Lipophilicity, logD of the compound at pH 7.4; assay type: physicochemical; settings: buffer
# [10] = Basicity constant, pKa of the compound; assay type: physicochemical
# [11] = molecular target: T2, 5-hydroxytryptamine receptor 3A (Homo sapiens, UniProt P46098); test: Displacement of [3H]BRL 43694 from human recombinant 5-HT3 receptor after 120 mins by scintillation counting analysis
# T2 sequence (P46098 whole entry): T1 sequence (whole entry)
# Histamine H3 receptor, sequence (Q9Y5N1 whole entry): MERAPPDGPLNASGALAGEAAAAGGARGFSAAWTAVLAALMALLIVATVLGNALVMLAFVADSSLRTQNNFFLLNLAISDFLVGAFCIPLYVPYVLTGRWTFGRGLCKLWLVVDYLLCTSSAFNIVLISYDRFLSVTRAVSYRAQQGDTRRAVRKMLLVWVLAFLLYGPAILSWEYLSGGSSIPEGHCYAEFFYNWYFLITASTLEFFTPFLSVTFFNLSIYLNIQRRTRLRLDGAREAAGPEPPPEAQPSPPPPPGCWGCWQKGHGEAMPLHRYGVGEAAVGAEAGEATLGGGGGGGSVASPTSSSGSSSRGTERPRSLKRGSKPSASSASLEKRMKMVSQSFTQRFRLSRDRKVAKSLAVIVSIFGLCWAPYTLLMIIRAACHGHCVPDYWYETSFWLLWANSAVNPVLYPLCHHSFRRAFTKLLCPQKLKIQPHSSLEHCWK
# Histamine H4 receptor, sequence (Q9H3N8 whole entry): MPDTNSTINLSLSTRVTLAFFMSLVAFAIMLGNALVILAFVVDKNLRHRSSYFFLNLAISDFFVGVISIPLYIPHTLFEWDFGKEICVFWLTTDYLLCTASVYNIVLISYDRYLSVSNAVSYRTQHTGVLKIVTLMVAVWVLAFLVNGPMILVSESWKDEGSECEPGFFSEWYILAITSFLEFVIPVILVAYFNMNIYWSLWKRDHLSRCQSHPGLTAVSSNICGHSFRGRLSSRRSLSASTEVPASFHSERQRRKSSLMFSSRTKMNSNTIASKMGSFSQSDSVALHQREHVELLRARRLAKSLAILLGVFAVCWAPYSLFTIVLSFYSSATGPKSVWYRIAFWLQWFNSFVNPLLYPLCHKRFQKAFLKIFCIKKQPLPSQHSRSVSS
SMILES,IC50 (Histamine H4 receptor) [µM],solubility at 2 h [2] [µg/mL],microsomal CLint at 5 µM [3] [µL/min/mg],IC50 (Histamine H3 receptor) [µM],microsomal CLint at 5 µM [4] [µL/min/mg],solubility at 0.5 h [5] [µg/mL],further results
CN(C)C1CN(c2nc3ncc(Cl)cc3n3cnnc23)C1,1.2,–,–,–,–,–,inhibition ([1]; filed as antagonist): 77.5%
Cc1ccc2nc(N3CCN(C)CC3)c3nncn3c2c1,0.57,> 2000,23.3,15,7.51,1940,–
CN(C)[C@@H]1CCN(c2nc3ncc(Cl)cc3n3cnnc23)C1,4.8,–,–,–,–,–,–
CN1CCN(c2nc3cccnc3n3cnnc23)CC1,3,1920,50.2,–,8.21,> 2000,–
CN1CCN(c2nc3nc(OCC(F)(F)F)c(Cl)cc3n3cnnc23)CC1,–,–,4.94,–,5.72,–,–
N[C@@H]1CCN(c2nc3ncc(Cl)cc3n3cnnc23)C1,6.3,–,–,–,–,–,–
CNC1CN(c2nc3ncc(Cl)cc3n3nnnc23)C1,0.053,–,–,–,–,–,inhibition [1]: 18%
Clc1cnc2nc(N3CCCNCC3)c3nncn3c2c1,> 10,–,–,–,–,–,–
Clc1cnc2nc(N3CCN4CCCC4C3)c3nncn3c2c1 (configuration not stated),0.052,–,–,24,–,–,–
CN1CCN(c2nc3ncc(Br)cc3n3nnnc23)CC1,–,–,–,49,–,–,inhibition ([1]; filed as antagonist): 89%
CNC1CN(c2nc3ncc(Cl)cc3c3ncnn23)C1,1.1,–,–,–,–,–,inhibition [1]: 32%
CN1CCN(c2nc3ccc(Cl)cc3n3cnnc23)CC1,–,> 2000,29.1,4.4,5.83,227,Cmax [6]: 676 ng/mL; AUC at 24 h [7]: 1680 ng·h/mL; Tmax [8]: 40.2 min; logD [9]: 2.12; IC50 (Histamine H4 receptor; cho-k1): 0.022 µM
CCOc1nc2nc(N3CCN(C)CC3)c3nncn3c2cc1Cl,0.52,–,3.56,–,3.28,–,–
CN1CCN(c2nc3ncc(C(F)(F)F)cc3n3cnnc23)CC1,–,> 2000,2.05,43,1.31,1230,–
Clc1cnc2nc(N3CCNCC3)c3nncn3c2c1,–,–,–,–,–,–,pKa [10]: 8.9
CN1CCN(c2nc3ncc(Cl)cc3n3cnnc23)CC1,0.077,> 2000,1.98,–,0.6,1240,IC50 [11]: 0.057 µM; Cmax [6]: 4630 ng/mL; AUC at 24 h [7]: 23600 ng·h/mL; inhibition ([1]; filed as antagonist): 100%; pKa [10]: 9.9; Tmax [8]: 30 min; logD [9]: 0.95
CN1CCCN(c2nc3ncc(Cl)cc3n3cnnc23)CC1,2.9,–,–,11,–,–,–
CN1CCN(c2nc3nc(Cl)c(Cl)cc3n3cnnc23)CC1,–,1950,5.28,–,2.55,163,–

SMILES,IC50 (Histamine H4 receptor) [µM],solubility at 2 h [2] [µg/mL],microsomal CLint at 5 µM [3] [µL/min/mg],IC50 (Histamine H3 receptor) [µM],microsomal CLint at 5 µM [4] [µL/min/mg],solubility at 0.5 h [5] [µg/mL],further results
CNC1CN(c2nc3ncc(Cl)cc3n3cnnc23)C1,0.065,–,–,–,–,–,inhibition ([1]; filed as antagonist): 50%
NC1CN(c2nc3ncc(Cl)cc3n3cnnc23)C1,5.2,–,–,–,–,–,inhibition [1]: 24.5%
Clc1cnc2nc(N3CC4CCCNC4C3)c3nncn3c2c1 (configuration not stated),> 10,–,–,–,–,–,–
CN[C@@H]1CCN(c2nc3ncc(Cl)cc3n3cnnc23)C1,4.1,–,–,–,–,–,–
CN1CCN(c2nc3ccc([N+](=O)[O-])cc3n3cnnc23)CC1,0.17,1900,10.4,41,2.63,80.2,–
CN1CCN(C(=O)c2cc3cc(Cl)ccc3[nH]2)CC1 [JNJ-7777120],–,1410,128,> 100,6.5,378,–
CN1CCN(c2nc3ncc(Cl)cc3n3nnnc23)CC1,–,–,–,73,–,–,inhibition ([1]; filed as antagonist): 85%
CN1CCN(c2nc3nc(C#N)c(Cl)cc3n3cnnc23)CC1,–,–,0.69,36,1.63,–,–
CN1CCN(c2nc3ncccc3n3cnnc23)CC1,3,> 2000,5.36,–,0.61,> 2000,–
CN1CCN(c2nc3ncc(I)cc3n3cnnc23)CC1,–,1250,3.74,–,2.81,126,–
Cc1cnc2nc(N3CCN(C)CC3)c3nncn3c2c1,–,2000,2.91,–,5.17,1900,–
Cc1c(Br)cnc2nc(N3CCN(C)CC3)c3nncn3c12,–,1800,7.62,24,3.84,583,–
CN1CCN(c2nc3ncc(C#N)cc3n3cnnc23)CC1,–,1740,2.8,–,3.49,417,–
CN1CCN(c2nc3ncc(Br)cc3n3cnnc23)CC1,–,1930,3.13,71,1.64,679,–
CN1CCN(c2cc3ccc(Cl)cc3n3cnnc23)CC1,6.2,> 2000,8.43,> 100,0.86,> 2000,–
CN1CCN(c2nc3ccccc3n3cnnc23)CC1,2.3,> 2000,73.1,> 100,11.5,1190,–
CN1CCN(c2nc3ncc(Cl)cc3c3ncnn23)CC1,–,–,–,75,–,–,inhibition ([1]; filed as antagonist): 96%
Clc1cnc2nc(N3CCN(C4CC4)CC3)c3nncn3c2c1,> 10,–,–,–,–,–,–
